These results are taken from ChEMBL document CHEMBL2331327, “Bioactive abietane and ent-kaurane diterpenoids from Isodon tenuifolius” (J Nat Prod, 2013).

The subject of data set [1] is SW480. Kind of data set: Cytotoxicity against human SW480 cells assessed as inhibition of cell viability after 48 hrs by MTT assay. Format: functional, cell-based. The following applies: SW480, 48 h. An outline of the steps:
(§1)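 Cells grown in RPMI-1640 or DMEM with 10% FBS, 37 °C, 5% CO2. Adherent lines seeded at 1 × 10^5 cells/mL and allowed 12 h to attach; suspension cells seeded just before dosing. Compounds tested at various concentrations in triplicate for 48 h; cisplatin and paclitaxel as positive controls. MTT added for 4 h at 37 °C, then lysis in 20% SDS−50% DMF and OD read at 595 nm. IC50 by Reed and Muench method.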
For orientation: Tetrazolium dyes change colour on reduction, which living cells bring about.

The subject of data set [2] is HL-60. In words: Cytotoxicity against human HL60 cells assessed as inhibition of cell viability after 48 hrs by MTT assay. Format: functional, cell-based. The settings on record: HL-60, 48 h. The gist of the method:
as §1

Data set [3] has as its system A549. In words: Cytotoxicity against human A549 cells assessed as inhibition of cell viability after 48 hrs by MTT assay. Type of data set: functional, cell-based. The settings on record: A549, 48 h. An outline of the steps: as §1
The subject of data set [4] is RAW264.7. Kind of data set: Inhibition of nitric oxide production in LPS-stimulated mouse RAW264.7 cells measured after 18 hrs by Griess reagent based multilabel plate reader analysis. Type of data set: functional, cell-based. The following applies: RAW264.7, 18 h. An outline of the steps: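 RAW264.7 macrophages in RPMI 1640 with 10% FBS at 2 × 10^5 cells/well, preincubated 24 h at 37 °C, 5% CO2. Then 18 h with 1 μg/mL LPS plus serial dilutions of compound (DMSO stock diluted in medium; top concentration 25 μM). Supernatant mixed 1:1 with Griess reagent, 5 min, absorbance at 570 nm, in triplicate. MG-132 as positive control.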
For orientation: Nitrite, measured by Griess reagent, commonly stands in for NO production.

In data set [5] the test system is SMMC-7721. Kind of data set: Cytotoxicity against human SMMC7721 cells assessed as inhibition of cell viability after 48 hrs by MTT assay. Format: functional, cell-based. The following applies: SMMC-7721, 48 h. The gist of the method:
as §1

For data set [6], the system named is MCF7. In words: Cytotoxicity against human MCF7 cells assessed as inhibition of cell viability after 48 hrs by MTT assay. Format: functional, cell-based. The settings on record: MCF7, 48 h. An outline of the steps: as §1
The test system of data set [7] is RAW264.7. Kind of data set: Cytotoxicity against mouse RAW264.7 cells assessed as inhibition of cell viability after 18 hrs by MTS assay. Format: cell-based. The following applies: raw264.7, 18 h. An outline of the steps: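 RAW264.7 cells seeded at 2 × 10^5 cells/well and preincubated 24 h, then exposed to compounds (DMSO solutions) at given concentrations for 18 h. MTS added for 4 h and absorbance read at 490 nm. Viability expressed relative to untreated cells as 100%.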

Turning to `C=C1C(=O)[C@@]23CC(=O)[C@@H]4C(C)(C)[C@@H](OC(C)=O)CC[C@@]4(C)[C@@H]2[C@@H](O)[C@H](O)[C@@H]1C3` [TENUIFOLIN J], the IC50 in data set [1] was above 10 µM; in data set [2] it was 3.8 µM; in data set [3], above 10 µM; in data set [4], 8.8 µM; in data set [5] it was 6.3 µM; in data set [6] it was above 10 µM. Further, the Activity entry in data set [7] is reported as “Non-toxic”.

As a reminder, the IC50 is the point on the concentration scale where inhibition reaches its midpoint.
